# Source: ChEMBL document CHEMBL4043273, “Phenotypic Optimization of Urea-Thiophene Carboxamides To Yield Potent, Well Tolerated, and Orally Active Protective Agents against Aminoglycoside-Induced Hearing Loss” (J Med Chem, 2018)
# Calls of active or inactive are those of the source.
# Tests used:
# Escherichia coli [1] = test: Effect on neomycin MBC for Escherichia coli ATCC 25922; format: functional
# Escherichia coli [2] = test: Effect on neomycin MIC for Escherichia coli ATCC 25922; format: functional
# Rattus norvegicus [3] = test: Protection against kanamycin-induced hearing loss at 8 to 32 kHz in Sprague-Dawley rat at 25 mg/kg/day, ip treated for 14 days followed by recovery without treatment for additional 14 days by auditory brain stem response assay; format: functional, organism-based
# [4] = target: Voltage-gated inwardly rectifying potassium channel KCNH2 (Homo sapiens, UniProt Q12809)
# Sequence of Voltage-gated inwardly rectifying potassium channel KCNH2 (Q12809 whole entry): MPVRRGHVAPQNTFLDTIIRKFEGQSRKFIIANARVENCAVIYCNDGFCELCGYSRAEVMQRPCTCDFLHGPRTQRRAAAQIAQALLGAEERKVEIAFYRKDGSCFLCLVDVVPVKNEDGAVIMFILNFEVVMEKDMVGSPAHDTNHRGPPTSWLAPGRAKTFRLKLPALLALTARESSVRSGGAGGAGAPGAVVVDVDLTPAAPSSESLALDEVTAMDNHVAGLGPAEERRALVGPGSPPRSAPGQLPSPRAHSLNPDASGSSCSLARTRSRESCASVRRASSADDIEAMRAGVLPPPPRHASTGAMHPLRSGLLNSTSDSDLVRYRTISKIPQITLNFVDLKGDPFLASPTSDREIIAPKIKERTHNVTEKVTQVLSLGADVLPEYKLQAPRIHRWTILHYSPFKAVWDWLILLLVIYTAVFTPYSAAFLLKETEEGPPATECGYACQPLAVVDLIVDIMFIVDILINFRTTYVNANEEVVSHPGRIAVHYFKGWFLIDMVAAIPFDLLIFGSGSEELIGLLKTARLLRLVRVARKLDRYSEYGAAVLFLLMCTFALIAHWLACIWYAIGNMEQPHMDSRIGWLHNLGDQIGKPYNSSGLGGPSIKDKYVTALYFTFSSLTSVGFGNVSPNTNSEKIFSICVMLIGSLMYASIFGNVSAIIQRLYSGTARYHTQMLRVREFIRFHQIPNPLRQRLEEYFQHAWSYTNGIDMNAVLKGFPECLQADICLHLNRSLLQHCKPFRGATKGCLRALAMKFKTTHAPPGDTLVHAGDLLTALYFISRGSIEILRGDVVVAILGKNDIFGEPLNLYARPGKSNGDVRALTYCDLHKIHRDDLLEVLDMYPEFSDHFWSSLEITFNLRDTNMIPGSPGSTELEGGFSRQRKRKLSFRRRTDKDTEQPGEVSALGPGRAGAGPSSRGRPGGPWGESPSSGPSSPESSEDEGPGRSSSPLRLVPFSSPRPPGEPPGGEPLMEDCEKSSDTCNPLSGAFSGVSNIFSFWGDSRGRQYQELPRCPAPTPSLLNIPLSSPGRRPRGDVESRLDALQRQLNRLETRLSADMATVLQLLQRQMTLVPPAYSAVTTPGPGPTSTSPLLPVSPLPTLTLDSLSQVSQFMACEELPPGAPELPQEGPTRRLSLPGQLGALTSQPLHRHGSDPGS
# Rattus norvegicus [5] = test: (§1) Oral bioavailability in rat at 25 mg/kg; format: ADME, organism-based; conditions: in vivo
# Rattus norvegicus [6] = test: Acute toxicity in rat at 50 mg/kg, iv; format: organism-based; conditions: in vivo
# Plasma [7] = test: (§2) Protein binding in human plasma; format: ADME, cell-free
# HepG2 = test: Cytotoxicity against human HepG2 cells assessed as decrease in cell growth after 72 hrs by celltiter glo assay; format: cell-based; conditions: HepG2, 72 h
# Rattus norvegicus [8] = species: Rattus norvegicus; test: (§3) Elimination half life in rat by LC-MS method; format: ADME; conditions: in vivo
# [9] = Drug metabolism assessed as air oxidation; format: physicochemical
# Plasma [10] = test: (§4) Protein binding in rat plasma; format: ADME, cell-free
# Danio rerio [11] = species: Danio rerio; test: Protection against neomycin-induced hair cell death in AB zebra fish larvae assessed as increase in hair cell survival preincubated for 1 hr followed by neomycin challenge for 1 hr by DASPEI staining-based epifluorescence dissecting microscopic method; format: functional
# Cytochrome P450 2D6 = Cytochrome P450 2D6 (Homo sapiens, UniProt P10635); test: Inhibition of CYP2D6 (unknown origin); format: ADME
# Sequence of Cytochrome P450 2D6 (P10635 whole entry): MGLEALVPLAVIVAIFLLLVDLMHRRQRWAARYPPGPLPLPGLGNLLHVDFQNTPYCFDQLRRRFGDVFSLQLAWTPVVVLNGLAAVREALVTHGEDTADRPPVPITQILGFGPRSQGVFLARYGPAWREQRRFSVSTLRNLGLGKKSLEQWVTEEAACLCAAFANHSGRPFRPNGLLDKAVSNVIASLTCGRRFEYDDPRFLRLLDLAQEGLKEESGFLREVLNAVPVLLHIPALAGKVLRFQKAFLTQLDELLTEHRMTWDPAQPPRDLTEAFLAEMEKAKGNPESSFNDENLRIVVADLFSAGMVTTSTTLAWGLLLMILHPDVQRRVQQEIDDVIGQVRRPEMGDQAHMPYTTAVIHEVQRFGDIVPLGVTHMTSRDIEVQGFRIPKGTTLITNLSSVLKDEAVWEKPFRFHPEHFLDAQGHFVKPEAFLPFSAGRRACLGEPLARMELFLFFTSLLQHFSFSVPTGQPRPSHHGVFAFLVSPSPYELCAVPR
# Cytochrome P450 2C9 = Cytochrome P450 2C9 (Homo sapiens, UniProt P11712); test: Inhibition of CYP2C9 (unknown origin); format: ADME
# Sequence of Cytochrome P450 2C9 (P11712 whole entry): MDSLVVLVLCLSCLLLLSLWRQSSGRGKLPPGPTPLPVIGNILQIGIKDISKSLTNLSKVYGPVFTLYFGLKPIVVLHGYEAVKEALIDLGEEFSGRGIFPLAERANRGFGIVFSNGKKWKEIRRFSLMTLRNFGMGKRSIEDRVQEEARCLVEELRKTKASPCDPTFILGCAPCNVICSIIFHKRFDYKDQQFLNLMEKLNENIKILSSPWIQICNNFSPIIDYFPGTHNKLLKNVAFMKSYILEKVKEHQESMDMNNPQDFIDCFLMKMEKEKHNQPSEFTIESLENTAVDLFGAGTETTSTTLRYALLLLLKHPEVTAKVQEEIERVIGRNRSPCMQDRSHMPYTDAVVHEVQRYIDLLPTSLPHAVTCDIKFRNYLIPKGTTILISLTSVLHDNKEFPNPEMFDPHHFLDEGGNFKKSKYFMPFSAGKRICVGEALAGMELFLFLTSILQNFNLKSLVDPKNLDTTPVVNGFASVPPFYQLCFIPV
# Cytochrome P450 2C19 = Cytochrome P450 2C19 (Homo sapiens, UniProt P33261); test: Inhibition of CYP2C19 (unknown origin); format: ADME
# Sequence of Cytochrome P450 2C19 (P33261 whole entry): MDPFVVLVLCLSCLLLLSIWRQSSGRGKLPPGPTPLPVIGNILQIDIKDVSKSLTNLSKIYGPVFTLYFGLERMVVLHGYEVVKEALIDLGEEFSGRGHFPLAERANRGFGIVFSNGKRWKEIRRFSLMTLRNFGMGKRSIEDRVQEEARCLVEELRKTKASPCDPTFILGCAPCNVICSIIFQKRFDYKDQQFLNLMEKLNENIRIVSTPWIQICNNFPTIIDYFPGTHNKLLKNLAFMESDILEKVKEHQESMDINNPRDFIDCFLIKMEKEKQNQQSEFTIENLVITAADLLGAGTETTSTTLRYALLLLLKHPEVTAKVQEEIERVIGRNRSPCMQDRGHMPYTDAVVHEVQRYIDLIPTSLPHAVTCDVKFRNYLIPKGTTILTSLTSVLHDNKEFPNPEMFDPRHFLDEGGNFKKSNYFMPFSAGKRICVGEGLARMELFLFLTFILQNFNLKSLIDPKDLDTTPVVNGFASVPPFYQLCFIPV
# [12] = Aqueous solubility of compound at pH 7.4; format: physicochemical
# Cytochrome P450 3A4 = Cytochrome P450 3A4 (Homo sapiens, UniProt P08684); test: Inhibition of CYP3A4 (unknown origin); format: ADME
# Sequence of Cytochrome P450 3A4 (P08684 whole entry): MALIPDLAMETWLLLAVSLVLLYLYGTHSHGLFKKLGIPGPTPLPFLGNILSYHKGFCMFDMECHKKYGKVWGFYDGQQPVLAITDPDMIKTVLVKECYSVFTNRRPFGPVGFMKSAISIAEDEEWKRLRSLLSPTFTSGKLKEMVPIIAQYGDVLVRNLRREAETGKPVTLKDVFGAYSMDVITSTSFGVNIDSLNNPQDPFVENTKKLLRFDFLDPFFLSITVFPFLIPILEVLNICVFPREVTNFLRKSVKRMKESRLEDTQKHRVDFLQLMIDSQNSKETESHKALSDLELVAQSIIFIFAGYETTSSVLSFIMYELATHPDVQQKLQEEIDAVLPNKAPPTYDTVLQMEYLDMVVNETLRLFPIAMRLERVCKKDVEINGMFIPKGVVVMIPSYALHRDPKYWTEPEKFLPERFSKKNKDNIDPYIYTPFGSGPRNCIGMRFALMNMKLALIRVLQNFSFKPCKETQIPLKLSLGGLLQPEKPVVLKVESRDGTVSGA
# [13] = Ratio of IC50 for human ERG expressed in HEK293 cells to HC50 for protection against neomycin-induced hair cell death in AB zebra fish larvae
# [14] = as §1; format: ADME, organism-based; conditions: in vivo
# [15] = as §2; format: ADME, cell-free; conditions: read-out: PPB
# [16] = as §3; format: ADME; conditions: in vivo, read-out: beta t1/2 (converted)
# [17] = as §4; format: ADME, cell-free; conditions: read-out: PPB
# Pseudomonas aeruginosa [18] = test: Effect on kanamycin MIC for Pseudomonas aeruginosa 103 ATCC 27853; format: functional
# Pseudomonas aeruginosa [19] = test: Effect on tobramycin MIC for Pseudomonas aeruginosa 103 ATCC 27853; format: functional
# Pseudomonas aeruginosa [20] = test: Effect on tobramycin MIC for Pseudomonas aeruginosa 6471; format: functional
# Pseudomonas aeruginosa [21] = test: Effect on neomycin MIC for Pseudomonas aeruginosa 6325; format: functional
# Rattus norvegicus [22] = test: Protection against amikacin-induced hair cell death in Fischer 344 rat corti at 5 mg/kg/day administered via oral gavage for 12 days followed by recovery without treatment for additional 14 days by immunohistochemical method; format: functional, organism-based
# Procedure, shortened: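 Rats given amikacin 320 mg/kg/day s.c. plus compound 5 mg/kg p.o. daily for 12 days; saline s.c. controls. Cochleae fixed in 4% paraformaldehyde and dissected. Organ of Corti immunostained for myosin 7A (hair cells), Sox2 (supporting-cell nuclei) and neurofilament (neuronal processes). Basal turn imaged by confocal microscopy.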
# Pseudomonas aeruginosa [23] = test: Effect on kanamycin MIC for aminoglycoside-resistant Pseudomonas aeruginosa 6322; format: functional
# Pseudomonas aeruginosa [24] = test: Effect on kanamycin MIC for Pseudomonas aeruginosa 6471; format: functional
# Rattus norvegicus [25] = test: Protection against amikacin-induced hearing loss at 2 to 32 kHz in Fischer 344 rat at 5 mg/kg/day administered via oral gavage for 12 days followed by recovery without treatment for additional 14 days by auditory brain stem response assay; format: functional, organism-based
# Procedure, shortened: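 Male Fischer 344 rats had ABR thresholds measured 1–2 weeks before treatment and 2 weeks after it, under isoflurane, on a heating pad near 37°C, in a sound-attenuating chamber. Amikacin 320 mg/kg/day s.c. for 12 days, with compound 5 mg/kg/day by oral gavage in PEG300:DMA:EtOH:H2O. Groups: amikacin alone or amikacin plus compound.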
# Pseudomonas aeruginosa [26] = test: Effect on kanamycin MIC for Pseudomonas aeruginosa 6325; format: functional
# Pseudomonas aeruginosa [27] = test: Effect on neomycin MIC for Pseudomonas aeruginosa 6471; format: functional
# Pseudomonas aeruginosa [28] = test: Effect on amikacin MIC for Pseudomonas aeruginosa 103 ATCC 27853; format: functional
# Pseudomonas aeruginosa [29] = test: Effect on tobramycin MIC for aminoglycoside-resistant Pseudomonas aeruginosa 6322; format: functional
# Pseudomonas aeruginosa [30] = test: Effect on tobramycin MIC for Pseudomonas aeruginosa 6160; format: functional
# Pseudomonas aeruginosa [31] = test: Effect on amikacin MIC for Pseudomonas aeruginosa 6325; format: functional
# Pseudomonas aeruginosa [32] = test: Effect on neomycin MIC for aminoglycoside-resistant Pseudomonas aeruginosa 6322; format: functional
# Pseudomonas aeruginosa [33] = test: Effect on amikacin MIC for Pseudomonas aeruginosa 6160; format: functional
# Pseudomonas aeruginosa [34] = test: Effect on neomycin MIC for Pseudomonas aeruginosa 103 ATCC 27853; format: functional
# Pseudomonas aeruginosa [35] = test: Effect on neomycin MIC for Pseudomonas aeruginosa 6160; format: functional
# Pseudomonas aeruginosa [36] = test: Effect on tobramycin MIC for Pseudomonas aeruginosa 6325; format: functional
# [37] = tested on: Mycobacterium tuberculosis; test: Effect on moxifloxacin-induced antibacterial activity against Mycobacterium tuberculosis in mouse pulmonary tuberculosis model; format: functional
# [38] = tested on: Mycobacterium tuberculosis; test: Effect on amikacin-induced antibacterial activity against Mycobacterium tuberculosis in mouse pulmonary tuberculosis model; format: functional
# Pseudomonas aeruginosa [39] = test: Effect on amikacin MIC for Pseudomonas aeruginosa 6471; format: functional
# [40] = tested on: Mycobacterium tuberculosis; test: Effect on kanamycin-induced antibacterial activity against Mycobacterium tuberculosis in mouse pulmonary tuberculosis model; format: functional
# Pseudomonas aeruginosa [41] = test: Effect on kanamycin MIC for Pseudomonas aeruginosa 6160; format: functional
# Pseudomonas aeruginosa [42] = test: Effect on amikacin MIC for aminoglycoside-resistant Pseudomonas aeruginosa 6322; format: functional
# [43] = tested on: Mycobacterium tuberculosis; test: Effect on amikacin MIC for Mycobacterium tuberculosis H37Rv at 1 to 10 uM; format: functional
# [44] = Protein binding in plasma; conditions: read-out: PPB (converted)
# Rattus norvegicus [45] = test: Change in hearing threshold in Fischer 344 rat at 5 to 25 mg/kg/day administered via oral gavage for 12 days; format: ADME, organism-based; conditions: in vivo, 288 h
# Procedure, shortened: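 Fischer 344 rats given compound alone by oral gavage at 5 or 25 mg/kg/day for 12 days (n=3 per dose), vehicle PEG300:DMA:EtOH:H2O. ABR thresholds measured before dosing and after a 2-week recovery, under isoflurane anaesthesia in a sound-attenuating chamber.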
# Danio rerio [46] = species: Danio rerio; test: Protection against neomycin-induced hair cell death in AB zebra fish larvae assessed as increase in hair cell survival at 2.8 uM preincubated for 1 hr followed by neomycin challenge for 1 hr by DASPEI staining-based epifluorescence dissecting microscopic method relative to control; format: functional
# Procedure, shortened: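 AB larvae raised at 28.5°C in embryo medium and tested at 5-7 dpf, ten fish per basket. Pretreatment with compound for 1 h at 1.56–25 µM (halved further if the lowest dose protected), then compound plus 200 µM neomycin for 1 h. After rinsing, 0.05% DASPEI stain for 15 min and MS222 anaesthesia. Ten neuromasts per fish scored 0–2 under epifluorescence, normalised to untreated fish as % survival; HC50 linearly interpolated.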
# [47] = Metabolic stability in microsomes (unknown origin); format: ADME, Microsome
# [48] = Permeability across MDCK cells expressing MDR1; format: ADME, cell-based, Canis lupus familiaris; conditions: dog, read-out: permeability
# [49] = aqueous medium, read-out: solubility
structure (smiles),measurement,setting,value
CCN1CCc2c(sc(NC(=O)Nc3ccc(Cl)cc3)c2C(N)=O)C1,Activity,Escherichia coli [1],inactive
same,Activity,Escherichia coli [2],inactive
same,Activity,Rattus norvegicus [3],Active
CCN1CCc2c(sc(NC(=O)Nc3ccc(Cl)cc3)c2C(N)=O)C1.Cl,IC50,[4],3.26 µM
same,F,Rattus norvegicus [5],46%
same,Activity,Rattus norvegicus [6],Non-Toxic
same,PPB,Plasma [7],95.9%
same,IC50,HepG2,> 300 µM
same,beta t1/2,Rattus norvegicus [8],2.1 h
same,Drug metabolism,[9],Metabolite_Detected
same,PPB,Plasma [10],94.1%
same,EC50,Danio rerio [11],3.12 µM
CC1(C)Cc2c(sc(NC(=O)Nc3ccc(Cl)cc3)c2C(N)=O)C(C)(C)N1.Cl,IC50,[4],> 30 µM
same,inhibition (INH),Cytochrome P450 2D6; human,Not Active
same,F,Rattus norvegicus [5],21%
same,inhibition (INH),Cytochrome P450 2C9; human,Not Active
same,inhibition (INH),Cytochrome P450 2C19; human,Not Active
same,Activity,Rattus norvegicus [6],Non-Toxic
same,solubility,[12]; buffer,13 µM
same,PPB,Plasma [7],96.5%
same,IC50,HepG2,> 300 µM
same,beta t1/2,Rattus norvegicus [8],6.2 h
same,inhibition (INH),Cytochrome P450 3A4; human,Not Active
same,Drug metabolism,[9],Metabolite_Notdetected
same,PPB,Plasma [10],95.8%
same,EC50,Danio rerio [11],1.24 µM
same,Ratio,[13],>24
NC(=O)c1c(NC(=O)Nc2ccc(Cl)cc2)sc2c1CCN(CCCNC(=O)CCc1c[nH]c3ccccc13)C2,IC50,[4],20.1 µM
same,bioavailability,[14],> 1%
same,Activity,Rattus norvegicus [6],Non-Toxic
same,solubility,[12]; [49],86 µM
same,fraction unbound,[15],0.001
same,IC50,HepG2,17 µM
same,half-life,[16],7.1 h
same,Drug metabolism,[9],Metabolite_Detected
same,fraction unbound,[17],0.001
same,EC50,Danio rerio [11],0.1 µM
same,Ratio,[13],201
CN1[C@@H]2CC[C@H]1c1c(sc(NC(=O)Nc3ccc(Cl)cc3)c1C(N)=O)C2,Activity,Pseudomonas aeruginosa [18],inactive
same,Activity,Pseudomonas aeruginosa [19],inactive
same,Activity,Pseudomonas aeruginosa [20],inactive
same,Activity,Pseudomonas aeruginosa [21],inactive
same,Activity,Rattus norvegicus [22],Active
same,Activity,Escherichia coli [1],inactive
same,Activity,Escherichia coli [2],inactive
same,Activity,Pseudomonas aeruginosa [23],inactive
same,Activity,Pseudomonas aeruginosa [24],inactive
same,Activity,Rattus norvegicus [25],Active
same,Activity,Pseudomonas aeruginosa [26],inactive
same,Activity,Pseudomonas aeruginosa [27],inactive
same,Activity,Pseudomonas aeruginosa [28],inactive
same,Activity,Pseudomonas aeruginosa [29],inactive
same,Activity,Pseudomonas aeruginosa [30],inactive
same,Activity,Pseudomonas aeruginosa [31],inactive
same,Activity,Pseudomonas aeruginosa [32],inactive
same,Activity,Pseudomonas aeruginosa [33],inactive
same,Activity,Pseudomonas aeruginosa [34],inactive
same,Activity,Pseudomonas aeruginosa [35],inactive
same,Activity,Pseudomonas aeruginosa [36],inactive
same,Activity,[37],inactive
same,Activity,[38],inactive
same,Activity,Pseudomonas aeruginosa [39],inactive
same,Activity,[40],inactive
same,Activity,Pseudomonas aeruginosa [41],inactive
same,Activity,Pseudomonas aeruginosa [42],inactive
same,Activity,[43],inactive
CN1[C@@H]2CC[C@H]1c1c(sc(NC(=O)Nc3ccc(Cl)cc3)c1C(N)=O)C2.Cl,IC50,Cytochrome P450 2D6,> 100 µM
same,fraction unbound,[44],0.1
same,bioavailability,[14],> 50%
same,IC50,Cytochrome P450 2C9,60 µM
same,IC50,Cytochrome P450 2C19,58 µM
same,Activity,Rattus norvegicus [6],Non-Toxic
same,Activity,Rattus norvegicus [45],Non-Toxic
same,%max,Danio rerio [46],98%
same,solubility,[12]; [49],86 µM
same,fraction unbound,[15],0.093 to 0.11
same,IC50,HepG2,> 300 µM
same,Stability,[47],Stable
same,half-life,[16],7.8 h
same,IC50,Cytochrome P450 3A4,46 µM
same,Papp,[48],5.2 ×10⁻⁶ cm/s
same,Drug metabolism,[9],Metabolite_Notdetected
same,fraction unbound,[17],0.099 to 0.14
same,EC50,Danio rerio [11],0.12 µM
same,Ratio,[13],47
